{
  "source": "ChEMBL document CHEMBL4834477",
  "about": "“Synthesis and biological evaluation of novel purinyl quinazolinone derivatives as PI3Kδ-specific inhibitors for the treatment of hematologic malignancies” (Bioorg Med Chem, 2021)",
  "key": {"[1]": {"target": "T1, Phosphatidylinositol 4,5-bisphosphate 3-kinase catalytic subunit delta isoform (Homo sapiens) (UniProt O00329)", "T1 sequence (whole entry)": "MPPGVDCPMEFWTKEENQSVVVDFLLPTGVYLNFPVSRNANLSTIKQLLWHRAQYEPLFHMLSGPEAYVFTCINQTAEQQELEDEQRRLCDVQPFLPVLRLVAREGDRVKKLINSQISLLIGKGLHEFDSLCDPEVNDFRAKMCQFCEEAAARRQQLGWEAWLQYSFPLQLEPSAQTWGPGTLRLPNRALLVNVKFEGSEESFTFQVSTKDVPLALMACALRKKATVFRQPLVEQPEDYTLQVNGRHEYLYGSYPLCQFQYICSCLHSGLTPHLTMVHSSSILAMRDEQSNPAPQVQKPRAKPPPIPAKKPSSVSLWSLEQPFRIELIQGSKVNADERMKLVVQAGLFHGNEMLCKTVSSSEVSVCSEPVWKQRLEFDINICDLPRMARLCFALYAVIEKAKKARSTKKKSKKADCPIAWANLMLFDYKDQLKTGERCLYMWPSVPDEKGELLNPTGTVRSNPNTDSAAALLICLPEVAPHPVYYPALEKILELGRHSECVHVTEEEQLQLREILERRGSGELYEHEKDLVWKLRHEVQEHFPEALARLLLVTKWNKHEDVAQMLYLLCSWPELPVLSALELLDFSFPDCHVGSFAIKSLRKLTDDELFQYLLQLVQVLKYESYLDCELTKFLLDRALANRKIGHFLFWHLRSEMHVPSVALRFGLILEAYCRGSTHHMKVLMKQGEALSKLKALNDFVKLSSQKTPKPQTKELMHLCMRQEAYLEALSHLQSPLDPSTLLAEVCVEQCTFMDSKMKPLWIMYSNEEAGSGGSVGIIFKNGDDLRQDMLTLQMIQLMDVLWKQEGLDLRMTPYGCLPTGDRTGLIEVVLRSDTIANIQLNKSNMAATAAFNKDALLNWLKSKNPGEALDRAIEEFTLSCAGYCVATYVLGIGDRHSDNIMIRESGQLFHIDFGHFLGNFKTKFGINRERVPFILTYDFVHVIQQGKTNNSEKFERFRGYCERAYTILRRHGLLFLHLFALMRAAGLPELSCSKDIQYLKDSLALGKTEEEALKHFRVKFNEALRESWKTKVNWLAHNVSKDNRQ", "test": "Inhibition of PI3Kdelta in human SU-DHL-5 cells assessed as inhibition of AKT phosphorylation at Ser473 residue at 1 to 5 uM measured after 3 hrs by western blot assay", "type": "cell-based", "conditions": "dose 1-5 µM", "procedure,_shortened": "(§1)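 Treatment lasted 3 h: SUDHL-5 at 1 μM, MOLT-4 at 5 μM. Cells washed twice in cold PBS and lysed. Proteins resolved on 10–12% SDS-PAGE and blotted to PVDF. Probed for p-AKT S473, p-AKT T308, p-S6 and p-4E-BP1, with β-actin as loading control.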"}, "SU-DHL10 [2]": {"tested_on": "SU-DHL10", "test": "Induction of apoptosis in human SU-DHL-10 cells assessed as viable cells at 20 uM measured after 24 hrs by AnnexinV-FITC/PI staining based flowcytometry method (reference value: 90%)", "type": "functional", "conditions": "read-out: Activity", "procedure,_shortened": "(§2)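 Cells exposed to 20 μM compound for 24 h, washed with cold PBS, and stained with Annexin V-FITC and propidium iodide for 15 min at room temperature. Viable, early apoptotic, late apoptotic and necrotic populations quantified by flow cytometry.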"}, "SU-DHL10 [3]": {"tested_on": "SU-DHL10", "test": "Induction of apoptosis in human SU-DHL-10 cells assessed as necrotic cells at 20 uM measured after 24 hrs by AnnexinV-FITC/PI staining based flowcytometry method (reference value: 0.2%)", "type": "functional", "procedure,_shortened": "as §2"}, "[4]": {"target": "T1, Phosphatidylinositol 4,5-bisphosphate 3-kinase catalytic subunit delta isoform (Homo sapiens)", "test": "Inhibition of PI3Kdelta in human SU-DHL-5 cells assessed as inhibition of AKT phosphorylation at Thr308 residue at 1 to 5 uM measured after 3 hrs by western blot assay", "type": "cell-based", "conditions": "dose 1-5 µM", "procedure,_shortened": "as §1"}, "MOLT-4 [5]": {"tested_on": "MOLT-4", "test": "Induction of apoptosis in human MOLT-4 cells assessed as early apoptotic cells at 20 uM measured after 24 hrs by AnnexinV-FITC/PI staining based flowcytometry method (reference value: 2.04%)", "type": "functional", "procedure,_shortened": "as §2"}, "MOLT-4 [6]": {"tested_on": "MOLT-4", "test": "Induction of apoptosis in human MOLT-4 cells assessed as viable cells at 20 uM measured after 24 hrs by AnnexinV-FITC/PI staining based flowcytometry method (reference value: 95.3%)", "type": "functional", "conditions": "read-out: Activity", "procedure,_shortened": "as §2"}, "MOLT-4 [7]": {"tested_on": "MOLT-4", "test": "Induction of apoptosis in human MOLT-4 cells assessed as late apoptotic cells at 20 uM measured after 24 hrs by AnnexinV-FITC/PI staining based flowcytometry method (reference value: 2.17%)", "type": "functional", "procedure,_shortened": "as §2"}, "[8]": {"test": "Cytotoxicity against human MRC5 cells assessed as inhibition of cell viability at 20 uM measured after 48 hrs by MTT assay", "type": "cell-based", "conditions": "read-out: INH", "procedure,_shortened": "(§3)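 MTT assay in MRC-5 cells seeded at 2×10^6 cells/mL. Compound given in 1% FBS EMEM for 48 h at 37 °C in CO2. MTT solution then added for 3 h at 37 °C. Medium removed and formazan dissolved in DMSO.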"}, "[9]": {"test": "Tmax in Sprague-Dawley rat at 3 mg/kg, po measured for 24 hrs by LC-MS/MS analysis", "type": "ADME, organism-based", "conditions": "in vivo", "procedure,_shortened": "(§4)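 Sprague-Dawley rats dosed orally at 1 or 3 mg/kg, three animals per group. Blood sampled at 0.25, 0.5, 1, 2, 4, 8 and 24 h post-dose. Plasma separated by centrifugation, extracted and quantified by LC-MS/MS. PK parameters (Cmax, AUClast, Tmax, t1/2) derived by non-compartmental software.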"}, "MOLT-4 [10]": {"tested_on": "MOLT-4", "test": "Induction of apoptosis in human MOLT-4 cells assessed as necrotic cells at 20 uM measured after 24 hrs by AnnexinV-FITC/PI staining based flowcytometry method (reference value: 0.51%)", "type": "functional", "procedure,_shortened": "as §2"}, "SU-DHL10 [11]": {"tested_on": "SU-DHL10", "test": "Induction of apoptosis in human SU-DHL-10 cells assessed as early apoptotic cells at 20 uM measured after 24 hrs by AnnexinV-FITC/PI staining based flowcytometry method (reference value: 6.32%)", "type": "functional", "procedure,_shortened": "as §2"}, "[12]": {"target": "T1, Phosphatidylinositol 4,5-bisphosphate 3-kinase catalytic subunit delta isoform (Homo sapiens)", "test": "Inhibition of PI3Kdelta in human MOLT-4 cells assessed as inhibition of AKT phosphorylation at Thr308 residue at 1 to 5 uM measured after 3 hrs by western blot assay", "type": "cell-based", "conditions": "dose 1-5 µM", "procedure,_shortened": "as §1"}, "SU-DHL-5": {"tested_on": "SU-DHL-5", "test": "Antiproliferative activity against human SU-DHL-5 cells assessed as cell viability at 10 uM by CellTiter-Glo luminescent cell viability assay (reference value: 100%)", "type": "functional", "conditions": "read-out: Activity"}, "MRC5": {"tested_on": "MRC5", "test": "Cytotoxicity against human MRC5 cells assessed as inhibition of cell viability measured after 48 hrs by MTT assay", "type": "cell-based", "conditions": "MRC5, 48 h", "procedure,_shortened": "as §3"}, "SU-DHL10 [13]": {"tested_on": "SU-DHL10", "test": "Induction of apoptosis in human SU-DHL-10 cells assessed as late apoptotic cells at 20 uM measured after 24 hrs by AnnexinV-FITC/PI staining based flowcytometry method (reference value: 3.48%)", "type": "functional", "procedure,_shortened": "as §2"}, "[14]": {"test": "Toxicity in Balb/c nude mouse xenografted with human MOLT-4 cells assessed as changes in body weight at 10 mg/kg, po administered via gavage qd for 57 days", "type": "organism-based", "conditions": "in vivo, 1368 h, dose 10 mg/kg/day, time 57 day", "procedure,_shortened": "(§5)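 MOLT-4 cells (2×10^6 in 0.1 mL D-PBS) implanted subcutaneously on the back of BALB/c-nude mice. Once tumours grew, mice were dosed daily by oral gavage at 10 mg/kg for 57 consecutive days. Tumours measured by caliper, with volume = ½ × […]. Body weight was tracked over the same period.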"}, "[15]": {"test": "Cmax in Sprague-Dawley rat at 3 mg/kg, po measured for 24 hrs by LC-MS/MS analysis", "type": "ADME, organism-based", "parameters": "route oral, time 24 hrs, dose 3 mg/kg", "conditions": "in vivo", "procedure,_shortened": "as §4"}, "[16]": {"target": "T1, Phosphatidylinositol 4,5-bisphosphate 3-kinase catalytic subunit delta isoform (Homo sapiens)", "test": "Inhibition of PI3Kdelta in human MOLT-4 cells assessed as inhibition of AKT phosphorylation at Ser473 residue at 1 to 5 uM measured after 3 hrs by western blot assay", "type": "cell-based", "conditions": "dose 1-5 µM", "procedure,_shortened": "as §1"}, "[17]": {"test": "AUC (last) in Sprague-Dawley rat at 3 mg/kg, po measured for 24 hrs by LC-MS/MS analysis", "type": "ADME, organism-based", "parameters": "route oral, time 24 hrs, dose 3 mg/kg", "conditions": "in vivo", "procedure,_shortened": "as §4"}, "[18]": {"test": "Half life in Sprague-Dawley rat at 3 mg/kg, po measured for 24 hrs by LC-MS/MS analysis", "type": "ADME, organism-based", "conditions": "in vivo", "procedure,_shortened": "as §4"}, "MOLT-4 [19]": {"tested_on": "MOLT-4", "test": "Antiproliferative activity against human MOLT-4 cells assessed as cell viability at 20 uM by CellTiter-Glo luminescent cell viability assay (reference value: 100%)", "type": "functional", "conditions": "read-out: Activity"}, "MOLT-4 [20]": {"tested_on": "MOLT-4", "test": "Antitumour activity against human MOLT-4 cells xenografted in Balb/c nude mouse assessed as inhibition of tumour growth at 10 mg/kg, po administered via gavage qd for 57 days", "type": "functional", "conditions": "dose 10.0 mg/kg/day, time 57.0 day", "procedure,_shortened": "as §5"}},
  "note": "Calls of active or inactive are those of the source. No cut-off for these calls is given here.",
  "data": [
    {"smiles": "CC[C@H](Nc1ncnc2[nH]cnc12)c1nc2cccc(F)c2c(=O)n1-c1ccccc1", "note": "[IDELALISIB]", "values": [
      {"measurement": "inhibition", "setting": "[1]", "result": "Active"},
      {"measurement": "viability at 20 µM", "setting": "SU-DHL10 [2]", "result": 12.2, "unit": "%"},
      {"measurement": "Activity", "setting": "SU-DHL10 [3]", "result": 1.7, "unit": "%"},
      {"measurement": "inhibition", "setting": "[4]", "result": "Active"},
      {"measurement": "Activity", "setting": "MOLT-4 [5]", "result": 19.2, "unit": "%"},
      {"measurement": "viability at 20 µM", "setting": "MOLT-4 [6]", "result": 56.5, "unit": "%"},
      {"measurement": "Activity", "setting": "MOLT-4 [7]", "result": 22, "unit": "%"},
      {"measurement": "cytotoxicity at 48 h, 20 µM", "setting": "[8]", "result": 18.4, "unit": "%"},
      {"measurement": "Tmax", "setting": "[9]", "result": 0.5, "unit": "h"},
      {"measurement": "Activity", "setting": "MOLT-4 [10]", "result": 2.34, "unit": "%"},
      {"measurement": "Activity", "setting": "SU-DHL10 [11]", "result": 55.7, "unit": "%"},
      {"measurement": "inhibition", "setting": "[12]", "result": "Active"},
      {"measurement": "viability at 10 µM", "setting": "SU-DHL-5", "result": 41.3, "unit": "%"},
      {"measurement": "IC50", "setting": "MRC5", "result": "> 100", "unit": "µM"},
      {"measurement": "Activity", "setting": "SU-DHL10 [13]", "result": 30.4, "unit": "%"},
      {"measurement": "Activity", "setting": "[14]", "result": "Non-Toxic"},
      {"measurement": "Cmax", "setting": "[15]", "result": 53, "unit": "ng/mL"},
      {"measurement": "inhibition", "setting": "[16]", "result": "Active"},
      {"measurement": "AUC(0-t) at 24 h", "setting": "[17]", "result": 202, "unit": "ng·h/mL"},
      {"measurement": "half-life", "setting": "[18]", "result": 2.7, "unit": "h"},
      {"measurement": "viability at 20 µM", "setting": "MOLT-4 [19]", "result": 74.6, "unit": "%"},
      {"measurement": "inhibition", "setting": "MOLT-4 [20]", "result": "Active"}
    ]}
  ]
}
